# Hits are enriched below; roughly 1.2% of the tested compounds scored in any of these assays.
# TRPN1 ag – zebrafish TRPN1 channel agonists, primary screen, cell-based, HEK293, calcium fluorescence; HEK293 zebrafish TRPN1-YFP, Fluo-8 calcium fluorescence; 100% = response to 87 µM carbachol; activation, % at 3 µM; 220,000 tested, 0.18% active; AID 1424, 2008;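 active means activation above its plate's cutoff, the mean activation of test wells on that plate plus 3 SD, cut at about 19% in these data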;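 further: 0% = DMSO alone and 100% = 87 µM carbachol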
#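 Material: zebrafish TRPN1-YFP in HEK293 cells; Doses: single test compound dose, 3 µM nominal, 0.3% DMSO; Timing: dye loading 1 h at 37 °C, then 30 min room temperature; Technique: intracellular calcium fluorescence with Fluo-8; Benchmarks: high carbachol 87 µM, low DMSO alone.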
# CRFBP-R2 agonist – agonists of CRF-BP/CRF-R2 complex, primary screen, cell-based, HEK293, calcium dye fluorescence, uHTS | CRF-binding protein / CRF receptor 2 complex (human) | calcium dye fluorescence (FLIPR); percent of saturating CRF peptide response | activation, % at 13.2 µM | 350,000 tested, 0.46% active | AID 588473, 2011;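 active means activation of at least 50%, plus an integration ratio under a set limit after plate pattern correction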;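 further: plate controls were neutral control wells without compound for no effect and CRF at EC100 for full effect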
# CRFBP-R2 block – antagonists of CRF-BP/CRF-R2 complex, primary screen, cell-based, HEK293, calcium dye fluorescence, uHTS; CRF-induced calcium fluorescence; inhibition, % at 11.8 µM; 350,000 tested, 0.59% active;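 active means inhibition of the ligand-induced calcium signal above about 50% at the single tested concentration, limit read from the data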
# TRPML3 agonist – human TRPML3 channel agonists, primary screen, cell-based, HEK293 TRPML3-YFP, Fluo-8 calcium fluorescence, 3 µM. 100% = the carbachol control signal. activation, % at 3 µM. 220,000 tested, 0.29% active;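 active means activation above its plate's cutoff, the mean activation of the plate's test wells plus 3 SD, cut at about 12% in these data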;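 further: 0% = DMSO only wells and 100% = carbachol wells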
# Target sequence (Q8TDD5 whole entry, looked up): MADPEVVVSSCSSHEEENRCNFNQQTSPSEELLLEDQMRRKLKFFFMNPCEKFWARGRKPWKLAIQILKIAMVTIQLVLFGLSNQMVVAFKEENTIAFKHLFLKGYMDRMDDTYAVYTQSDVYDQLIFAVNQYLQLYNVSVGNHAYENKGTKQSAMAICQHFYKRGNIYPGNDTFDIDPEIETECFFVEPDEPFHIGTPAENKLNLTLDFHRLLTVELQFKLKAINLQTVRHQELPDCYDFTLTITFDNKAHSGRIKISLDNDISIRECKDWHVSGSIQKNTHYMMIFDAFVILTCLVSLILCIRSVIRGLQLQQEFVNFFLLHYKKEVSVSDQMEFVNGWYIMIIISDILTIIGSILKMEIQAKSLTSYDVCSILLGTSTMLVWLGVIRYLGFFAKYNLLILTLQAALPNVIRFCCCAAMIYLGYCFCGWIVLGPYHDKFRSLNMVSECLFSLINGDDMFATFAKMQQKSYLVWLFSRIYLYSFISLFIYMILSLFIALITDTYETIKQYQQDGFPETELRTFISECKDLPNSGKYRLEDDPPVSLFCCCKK
#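 system = HEK293 cells stably carrying human TRPML3-YFP | doses = one concentration, 3 µM nominal, 0.3% DMSO | timing = dye loading 1 h 37 °C then 30 min ambient, 125 s read | detection = Fluo-8 calcium dye fluorescence, ex 470-495, em 515-575 nm | benchmarks = high control carbachol 87 µM, low control DMSO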
# An asterisk follows results filed as active; nt = not tested or not shown.
SMILES,TRPN1 ag,CRFBP-R2 agonist,CRFBP-R2 block,TRPML3 agonist
O=C1/C(=C\c2ccc(O)cc2)SC(=S)N1Cc1ccccc1,nt,15.2,-21.8,nt
Cc1ccc(C)c(NC(=S)Nc2ncccc2C)c1,-1.4,0.7,124.2*,-0.2
CCNC(=S)Nc1cc(OC)c(NC(=O)c2ccco2)cc1OC,1.1,-6.2,73.3*,0.5
Cc1sc(NC(=O)CN(Cc2ccc(F)cc2)C(=O)C(C)C)c(C(N)=O)c1C,0.4,-0.3,-7.4,0.7
COc1ccc(OC(=O)c2ccc(Cl)cc2)c(C(C)=O)c1,0.9,0.2,51.5*,1.2
N#Cc1cc(C(=O)c2cc(F)ccc2O)cn(-c2nccs2)c1=O,28.3*,341.4*,-416.0,22.5*
O=C(Nc1ccc(Cl)c(Cl)c1)c1ccc(Cn2cc(Cl)cn2)cc1,-1.3,4.0,-0.7,0.8
COc1cccc2c1C(=O)c1c(O)c3c(c(O)c1C2=O)CC(O)(C(C)=O)CC3OC1CC(O)C(O)C(C)O1 (stereo not given),nt,96.3*,-103.3,nt
CC(=O)OC[C@H]1O[C@@H](Sc2cccc3cccnc23)[C@H](OC(C)=O)[C@@H](OC(C)=O)[C@H]1OC(C)=O,2.1,2.3,3.6,0.5
c1nnc(NCNc2nncs2)s1,nt,59.8*,-6.1,nt
CCN(CC)c1ccc(/C=C2\C(=N)N3N=C(CC(=O)N4CCOCC4)SC3=NC2=O)cc1,nt,109.3*,-56.5,nt
O=C(COc1ccc(S(=O)(=O)NCc2ccccc2)cc1Cl)NCC1CCCO1 (stereo not given),-1.2,1.2,8.0,-0.9
CCCCCCc1cc2cc(/C(N)=N/NC(=O)c3ccncc3)c(=O)oc2cc1O,nt,102.3*,-47.6,nt
Cc1ccc(C)c(NS(=O)(=O)c2ccccc2C)c1,nt,-10.9,21.0,nt
N/C(Cc1cccc2ccccc12)=N\O,0.9,1.3,-0.7,0.4
O=C(CCN1C(=O)C2C3C=CC(C3)C2C1=O)N1CCN(c2ccccn2)CC1 (stereo not given),1.6,6.1,-8.1,1.2
CC(/C=C/c1ccccc1)=N\NC(=O)c1ccc2c(c1)OCCO2,1.1,-0.8,4.7,0.1
O=C1NC(=Nc2ccccc2Cl)S/C1=C\c1cccc([N+](=O)[O-])c1O,nt,-1.4,53.0*,nt
FC(F)(F)c1nnc2sc(-c3ccncc3)nn12,0.3,0.7,-0.7,1.5
CCn1ncc(Cl)c1C(=O)NC(=S)Nc1ccccc1Br,nt,25.0,-63.2,nt
COc1cc(/C=C(\C#N)c2nc3ccccc3[nH]2)cc(OC)c1O,21.8*,164.0*,-205.1,7.4
O=C1/C(=C/c2ccc(O)c([N+](=O)[O-])c2)SC(=S)N1Cc1ccccc1,2.4,8.4,108.3*,0.5
C=CCn1c(=O)[nH]c2nc3cc(N=CN(C)C)c(C)cc3nc2c1=O,26.9*,144.0*,-76.0,8.6
CCOc1ccc(NC(=O)C2CCCN(c3nc(C)cc(C)n3)C2)cc1 (stereo not given),nt,-0.8,3.0,nt
CCC1CCCCN1C(=O)c1ccc2nc(Cc3ccc(OC)cc3)oc2c1 (stereo not given),nt,2.7,-2.3,nt
SMILES,TRPN1 ag,CRFBP-R2 agonist,CRFBP-R2 block,TRPML3 agonist
COc1ccc(CCN(/C=C2\Sc3ccccc3C2=O)C(C)=O)cc1OC,0.5,0.3,-21.9,-0.2
CCCCNc1c2c3c(cccc3n(C)c1=O)C(=O)c1ccccc1-2,81.3*,239.2*,-272.5,46.2*
Cc1cc(C(=O)CN2C(=O)CN(C)C2=O)c(C)n1-c1cccc(S(=O)(=O)N2CCOCC2)c1,1.6,-0.2,3.3,0.7
CCNc1c2c3c(cccc3n(C)c1=O)C(=O)c1ccccc1-2,195.4*,179.2*,-158.2,88.0*
Cc1ccc(S(=O)(=O)N2CCC(=O)N(C(COCc3ccc(Cl)c(Cl)c3)Cc3ccccc3)CC2)cc1 (stereo not given),-1.1,70.8*,-36.7,0.2
CCCc1cc(=O)[nH]c(SCC(=O)Nc2ccc(OC(F)F)cc2)n1,-0.8,-0.5,66.1*,0.5
CCCn1c(C(C)NS(=O)(=O)c2ccccc2)n[nH]c1=S (stereo not given),nt,-1.1,62.2*,nt
CCOc1ccccc1/C=C\c1nc(O)c([N+](=O)[O-])c(=O)[nH]1,nt,-0.8,-2.4,nt
O=C(NCCO)c1nc(C(=O)c2ccc(Cl)cc2)c2ccccc2n1,nt,-4.0,71.1*,nt
CN(C)Cc1cn(CCC(=O)O)c2ccccc12,-0.3,1.0,-2.8,0.0
CC(C)c1nnc(N2C(=O)C(O)=C(C(=O)c3cccs3)C2c2ccccc2)s1 (stereo not given),182.7*,195.8*,-217.5,114.4*
N#Cc1c(-c2ccccc2)nc(SCc2cccc(Cl)c2)[nH]c1=O,nt,4.8,55.7*,nt
Cc1noc(C)c1S(=O)(=O)N1CCC(C(=O)N2CCN(c3ccc(F)cc3)CC2)CC1,0.4,-5.3,60.4*,0.5
Cc1cccc(C(=O)OCC(=O)Nc2c(C)nn(-c3ccccc3)c2C)c1O,nt,-0.7,-7.5,nt
O=C(Nc1cc(S(=O)(=O)Nc2ccccc2Cl)ccc1O)c1ccc(F)cc1F,nt,23.6,22.2,nt
COc1cccc2c1C(=N)c1c(O)c3c(c(O)c1C2=O)CC(O)(C(C)=O)CC3OC1CC(N)C(O)C(C)O1 (stereo not given),nt,-1.7,27.2,nt
Cc1nnsc1-c1onc(C)c1C(=O)O/N=C/c1ccc(Cl)cc1,0.2,-0.3,124.7*,0.2
CCOC(=O)/C(=C\C=C1/Sc2cc(OCC)c(OCC)cc2N1CC)C(C)=O,73.5*,322.0*,-413.8,45.5*
COc1ccc(CN2C(=O)C(C)N(C(=O)c3c(F)cccc3F)c3ccccc32)cc1 (stereo not given),nt,10.9,6.4,nt
OC(COCc1ccc(Cl)cc1)CN1CCN(CC(O)COCc2ccc(Cl)cc2)CC1 (stereo not given),10.1,2.1,11.4,1.4
Cc1ccc(Cl)cc1N1CCN(C(=O)Cc2cn(C)c3ccccc23)CC1,-0.3,-4.1,8.3,-0.2
COc1ccc2[nH]cc(CCCN3C(=O)c4ccccc4C3=O)c2c1,0.4,0.2,-12.2,0.1
COc1ccc(C2=Nn3c(nnc3-c3ccccc3Cl)SC2)cc1OCC1CC1,nt,-1.1,19.8,nt
COc1ccc(N=Nc2nc3ccc(Br)cc3n2C)cc1,38.9*,32.9,-13.8,30.5*
N#Cc1c(-c2ccc(F)cc2)cc(-c2ccccc2)nc1SCC(=O)NCC(=O)O,-0.7,61.9*,-10.7,0.6
SMILES,TRPN1 ag,CRFBP-R2 agonist,CRFBP-R2 block,TRPML3 agonist
Cc1ccc2oc(=O)c(/C=C(\O)c3ccccc3)nc2c1,1.4,70.6*,-25.4,1.1
Cc1ccc(NC(=O)C(NC2CCCc3ccccc32)c2ccccc2)c([N+](=O)[O-])c1 (stereo not given),-0.4,17.2,-79.3,1.1
Cn1c(/C(C#N)=C/c2ccc(O)cc2)nc2ccccc21,-1.0,0.6,3.1,-0.1
Cc1ccc(CN2C(=O)C[C@@H](NC(=O)OCC3c4ccccc4-c4ccccc43)C/C=C\C2c2ccc(C)cc2)cc1 (stereo not given in full),nt,9.3,0.8,nt
COc1ccc(OC)c(-c2nnc3n2N=C(c2ccc(OC)c(OCC4CC4)c2)CS3)c1,nt,-0.4,58.9*,nt
CCOc1ccccc1N1CCN(C(=O)Cc2ccc(S(=O)(=O)N3CCOCC3)s2)CC1,nt,0.4,101.2*,nt
COc1ccc(CCn2c(C3CCCCC3)nc3c(c(=O)c4ccccc4n3C)c2=O)cc1,22.3*,61.9*,-17.2,12.5*

# Source: PubChem (several laboratories)
